Calls of active or inactive are those of the source. The rule behind the calls is not given here.
Legend:
[1] = biological target: T1, Angiotensin II receptor (Rattus norvegicus, UniProt P29089+P25095+P35351); experiment: Inhibition of radioligand [3H]angiotensin II binding to angiotensin II receptor of rat adrenal cortical membrane
T1 sequence (P29089 whole entry): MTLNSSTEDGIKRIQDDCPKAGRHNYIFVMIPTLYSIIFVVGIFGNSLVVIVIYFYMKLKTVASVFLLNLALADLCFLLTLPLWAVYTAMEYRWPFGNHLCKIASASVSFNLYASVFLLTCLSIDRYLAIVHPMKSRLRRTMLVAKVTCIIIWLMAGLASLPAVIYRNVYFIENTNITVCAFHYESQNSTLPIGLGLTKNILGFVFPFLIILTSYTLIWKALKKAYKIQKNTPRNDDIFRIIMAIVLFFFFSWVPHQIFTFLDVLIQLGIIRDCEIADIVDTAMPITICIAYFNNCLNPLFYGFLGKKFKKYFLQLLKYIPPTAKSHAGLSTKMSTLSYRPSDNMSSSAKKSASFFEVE
T1 sequence (P25095 whole entry): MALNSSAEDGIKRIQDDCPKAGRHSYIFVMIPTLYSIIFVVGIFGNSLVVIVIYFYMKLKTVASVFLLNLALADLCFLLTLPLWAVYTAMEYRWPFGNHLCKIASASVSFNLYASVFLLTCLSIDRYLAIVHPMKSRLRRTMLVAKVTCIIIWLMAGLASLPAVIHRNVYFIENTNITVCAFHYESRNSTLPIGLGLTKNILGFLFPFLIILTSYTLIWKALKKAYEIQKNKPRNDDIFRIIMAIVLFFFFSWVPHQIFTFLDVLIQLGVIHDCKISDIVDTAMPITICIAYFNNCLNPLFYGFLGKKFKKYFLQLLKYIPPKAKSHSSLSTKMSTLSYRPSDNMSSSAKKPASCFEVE
T1 sequence (P35351 whole entry): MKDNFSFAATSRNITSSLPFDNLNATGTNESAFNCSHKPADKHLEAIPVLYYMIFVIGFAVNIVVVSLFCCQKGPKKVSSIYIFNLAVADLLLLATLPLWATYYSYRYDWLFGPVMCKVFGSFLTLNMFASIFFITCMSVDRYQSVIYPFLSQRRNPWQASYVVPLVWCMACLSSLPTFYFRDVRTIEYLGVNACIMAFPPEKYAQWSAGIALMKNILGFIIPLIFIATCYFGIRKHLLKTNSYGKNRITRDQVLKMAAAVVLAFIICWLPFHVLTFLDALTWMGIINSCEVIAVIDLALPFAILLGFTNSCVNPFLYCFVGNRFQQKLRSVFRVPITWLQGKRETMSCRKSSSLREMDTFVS
Method in brief: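 Rat adrenal cortical microsomes came from male Sprague-Dawley CD rats (300-400 g) and were prepared at 4 °C in sucrose/EDTA/Tris pH 7.4. Samples were filtered and counted, in duplicate. Specific binding was defined with 1 µM unlabeled AII. IC50 was taken from the linear portion of the displacement curve.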

[2] = tested on: Rattus norvegicus; experiment: Blood pressure lowering activity in renal hypertensive rats after peroral administration; type: functional
Method in brief: (§1)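 Conscious male Sprague-Dawley CD rats, six days after left renal artery ligation and with jugular and carotid cannulae, were dosed by oral gavage at 1-100 mg/kg (4-6 rats/dose). Mean arterial pressure was monitored for 3 h.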

[3] = tested on: Rattus norvegicus; experiment: Effective dose that lowers the blood pressure 30 mmHg after intravenous administration; type: functional
Method in brief: (§2)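 Renal artery-ligated conscious rats (4-6 per dose) received compound iv or po. ED30 is the dose lowering blood pressure by 30 mmHg. It was calculated by linear regression of mean maximal decreases, using at least three doses from the linear part of the dose-response curve.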

[4] = tested on: Rattus norvegicus; experiment: Blood pressure lowering activity in renal hypertensive rats after intravenous administration; type: functional
Method in brief: (§3)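 Male Sprague-Dawley CD rats had the left renal artery ligated under hexobarbital (100 mg/kg ip). Six days later the jugular vein and carotid artery were cannulated under hexobarbital (90 mg/kg ip). Compound was given intravenously to the conscious hypertensive rats while mean arterial pressure was recorded.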

[5] = tested on: Rattus norvegicus; experiment: Effective dose that lowers the blood pressure 30 mmHg after peroral administration; type: functional; details: po; method in brief: as §2
[6] = tested on: Rattus norvegicus; experiment: Blood pressure lowering activity in renal hypertensive rats after peroral administration; Inactive indicates fail to cause significant drop in blood pressure even at 100 mg/kg (in vivo); type: functional, organism-based; parameters: dose 100 mg/kg; method in brief: as §1
[7] = Ionization constant for the compound; type: physicochemical, Rattus norvegicus
[8] = tested on: Rattus norvegicus; experiment: Blood pressure lowering activity in renal hypertensive rats after intravenous administration; no drop in blood pressure or a statistically insignificant drop in blood pressure was observed (in vivo); type: functional; method in brief: as §3
[9] = tested on: Rattus norvegicus; experiment: Blood pressure lowering activity in renal hypertensive rats after peroral administration; Inactive indicates fail to cause significant drop in blood pressure even at 100 mg/kg; type: functional, organism-based; parameters: dose 100 mg/kg; method in brief: as §1
[10] = tested on: Rattus norvegicus; experiment: These values indicate drop in blood pressure activity in renal hypertensive rats after peroral administration; NA=not active indicates fail to cause drop in blood pressure even at 30 mg/Kg (in vivo); type: functional, organism-based
[11] = tested on: Rattus norvegicus; experiment: Blood pressure lowering activity in renal hypertensive rats after intravenous administration; NA=not active indicates fail to cause drop in blood pressure even at 100 mg/Kg (in vivo); type: functional, organism-based; method in brief: as §3
[12] = tested on: Rattus norvegicus; experiment: Blood pressure lowering activity in renal hypertensive rats after peroral administration; NA=not active indicates fail to cause drop in blood pressure even at 100 mg/Kg (in vivo); type: functional, organism-based; method in brief: as §1
[13] = tested on: Rattus norvegicus; experiment: Blood pressure lowering activity in renal hypertensive rats after peroral administration; no drop in blood pressure or a statistically insignificant drop in blood pressure was observed (in vivo); type: functional; method in brief: as §1

Row | Compound | IC50 [1] [nM] | pKa [7] | Activity [2] [mg/kg] | ED30 [3] [mg/kg] | further results
1 | CCCCc1nc(Cl)c(CO)n1Cc1ccc(-c2ccc(OC)cc2-c2nn[nH]n2)cc1 | 580 | – | >10 | 1.75 | –
2 | CCCCc1nc(Cl)c(CNC(=O)c2cc3c(OCC(O)CNC(C)C)cccc3[nH]2)n1Cc1ccc(-c2ccccc2C(=O)O)cc1 (stereo not given) | 380 | – | – | 1 | –
3 | CCCCc1nc(Cl)c(C=O)n1Cc1ccc(-c2ccccc2C(=O)O)cc1 | – | – | – | – | Activity [4]: 10 mg/kg; ED30 [5]: 1.7 mg/kg
4 | CCCCc1nc(Cl)c(CO)n1Cc1ccc(-c2ccccc2C(=O)NOCc2ccccc2)cc1 | 4900 | 10.8 | – | – | Activity [6]: inactive; Activity [4]: 10 mg/kg
5 | CCCCc1nc(Cl)c(C=O)n1Cc1ccc(-c2ccc(-c3nn[nH]n3)cc2)cc1 | > 10000 | – | >30 | – | Activity [8]: >3 mg/kg
6 | CC/C=C/c1nc(Cl)c(CO)n1Cc1ccc(-c2ccccc2C(=O)O)cc1 | – | – | – | 1 | ED30 [5]: 3.6 mg/kg
7 | CCCCc1nc(Cl)c(CO)n1Cc1ccc(-c2cc(C#N)ccc2-c2nn[nH]n2)cc1 | 510 | – | >30 | – | Activity [8]: >3 mg/kg
8 | CCCCc1nc(Cl)c(CO)n1Cc1ccc(-c2ccccc2-c2nnn[nH]2)cc1 [LOSARTAN] | – | 6 | – | 0.8 | ED30 [5]: 0.59 mg/kg
9 | CCCCc1nc(Cl)c(CO)n1Cc1ccc(-c2cc(OC)ccc2-c2nn[nH]n2)cc1 | – | – | >10 | 6.03 | –
10 | CCCCc1ncc(CO)n1Cc1ccc(-c2ccccc2-c2nn[nH]n2)cc1 | – | – | – | – | Activity [11]: inactive; Activity [12]: inactive
11 | CCCc1nc(C)c(CO)n1Cc1ccc(-c2ccccc2C(=O)O)cc1 | 1800 | – | >30 | 1.3 | –
12 | CCCCc1nc(C(F)(F)F)c(CO)n1Cc1ccc(-c2ccccc2-c2nn[nH]n2)cc1 | – | – | – | 0.53 | Activity [13]: >3 mg/kg

More lines, main results first:

Row | IC50 [1] [nM] | pKa [7] | Compound | Activity [2] [mg/kg] | ED30 [3] [mg/kg] | further results
13 | – | 5 | CCCCc1nc(Cl)c(CO)n1Cc1ccc(-c2ccccc2C(=O)O)cc1 | – | – | Activity [4]: 3 mg/kg; ED30 [5]: 11 mg/kg
14 | 92 | – | CCCCc1nc(Cl)c(C(=O)O)n1Cc1ccc(-c2ccccc2C(=O)O)cc1 | >10 | 0.47 | –
15 | – | 10.9 | CCCCc1nc(Cl)c(CO)n1Cc1ccc(-c2ccccc2C(=O)NOC)cc1 | – | – | Activity [4]: 10 mg/kg; Activity [9]: inactive
16 | – | 8.44 | CCCCc1nc(Cl)c(CO)n1Cc1ccc(-c2ccccc2C(=O)NS(=O)(=O)c2ccccc2)cc1 | – | – | Activity [8]: >3 mg/kg; Activity [10]: inactive
17 | 200 | – | CCCCc1nc(Cl)c(COC)n1Cc1ccc(-c2ccccc2C(=O)NNS(=O)(=O)C(F)(F)F)cc1 | >30 | – | Activity [8]: >3 mg/kg
18 | 4100 | 10.5 | CCCCc1nc(Cl)c(CO)n1Cc1ccc(-c2ccccc2C(=O)NO)cc1 | >30 | – | Activity [8]: >3 mg/kg

Reference: ChEMBL document CHEMBL1125185, “Nonpeptide angiotensin II receptor antagonists: the discovery of a series of N-(biphenylylmethyl)imidazoles as potent, orally active antihypertensives” (J Med Chem, 1991)
